From ChEMBL document CHEMBL3861960, “Leoligin, the Major Lignan from Edelweiss (Leontopodium nivale subsp. alpinum), Promotes Cholesterol Efflux from THP-1 Macrophages” (J Nat Prod, 2016)
The source made the active and inactive calls. No cut-off for these calls is given here.

Assays:
[1] = Upregulation of ABCA1 mRNA expression in human THP1 cells at 10 uM after 24 hrs by qPCR method relative to control; assay type: functional, cell-based; settings: THP-1
Method in brief: (§1)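 THP-1 macrophages treated for 24 h with 10 μM compound, 10 μM pioglitazone or DMSO. Total RNA extracted and converted to cDNA; ABCA1 or ABCG1 measured by SYBR Green qPCR and expressed relative to 18S. Mean ± SD of four independent experiments; one-way ANOVA with Bonferroni test against DMSO.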

[2] = Upregulation of ABCG1 mRNA expression in human THP1 cells at 10 uM after 24 hrs by qPCR method relative to control; assay type: functional, cell-based; settings: THP-1; method in brief: as §1

CCc1ccc(CCOc2ccc(CC3SC(=O)NC3=O)cc2)nc1 (configuration not stated)
Activity [1]: Active | Activity [2]: Active
